Results taken from ChEMBL document CHEMBL3860061, “A Novel Parkinson's Disease Drug Candidate with Potent Anti-neuroinflammatory Effects through the Src Signaling Pathway” (J Med Chem, 2016).
pIC50: −log10 of the molar value. Activity calls are given as the source filed them. The rule behind the calls is not given here.

Legend:
[1] = molecular target: Proto-oncogene tyrosine-protein kinase Src (Mus musculus, UniProt P05480); test: Inhibition of Src in mouse BV2 cells assessed as suppression of LPS-induced NO release preincubated for 1 hr followed by LPS addition measured after 24 hrs by Griess assay; assay type: cell-based, BV-2
Sequence of Proto-oncogene tyrosine-protein kinase Src (P05480 2-535 limits assumed): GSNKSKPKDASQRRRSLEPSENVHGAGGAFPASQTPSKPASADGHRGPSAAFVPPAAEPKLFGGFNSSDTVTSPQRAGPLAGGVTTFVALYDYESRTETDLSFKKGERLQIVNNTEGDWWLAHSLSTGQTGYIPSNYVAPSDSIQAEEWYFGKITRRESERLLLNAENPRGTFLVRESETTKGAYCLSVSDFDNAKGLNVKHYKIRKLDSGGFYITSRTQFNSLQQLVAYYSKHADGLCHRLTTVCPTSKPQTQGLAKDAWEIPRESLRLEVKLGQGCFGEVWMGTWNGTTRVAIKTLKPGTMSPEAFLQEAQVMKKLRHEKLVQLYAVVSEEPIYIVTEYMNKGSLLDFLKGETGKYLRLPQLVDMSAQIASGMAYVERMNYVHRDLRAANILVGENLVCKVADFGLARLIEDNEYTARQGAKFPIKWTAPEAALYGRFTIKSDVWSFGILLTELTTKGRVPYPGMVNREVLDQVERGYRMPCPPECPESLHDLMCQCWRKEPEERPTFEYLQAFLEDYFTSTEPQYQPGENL
Outline: (§1)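 BV-2 cells in DMEM/10% FBS, plated at 5×10^3 per well. After 24 h, treated at 100, 50, 10, 5, 1 and 0.1 µM; 1 h later LPS 300 ng/mL added. After another 24 h, nitrite in the medium measured by Griess assay.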

[2] = Drug uptake in ICR mouse plasma at 50 mg/kg, ig after 5 mins by LC/MS/MS analysis; assay type: ADME, organism-based; details: in vivo, po
[3] = molecular target: Proto-oncogene tyrosine-protein kinase Src (Rattus norvegicus) (UniProt Q9WUD9); test: Inhibition of Src in Sprague-Dawley rat primary mixed mesecephalic neuron/glial cells assessed as suppression of LPS-induced IL-1beta expression at 10 uM preincubated for 1 hr followed by LPS challenge measured after 5 hrs by ELISA
Sequence of Proto-oncogene tyrosine-protein kinase Src (Rattus norvegicus) (Q9WUD9 2-536 limits assumed): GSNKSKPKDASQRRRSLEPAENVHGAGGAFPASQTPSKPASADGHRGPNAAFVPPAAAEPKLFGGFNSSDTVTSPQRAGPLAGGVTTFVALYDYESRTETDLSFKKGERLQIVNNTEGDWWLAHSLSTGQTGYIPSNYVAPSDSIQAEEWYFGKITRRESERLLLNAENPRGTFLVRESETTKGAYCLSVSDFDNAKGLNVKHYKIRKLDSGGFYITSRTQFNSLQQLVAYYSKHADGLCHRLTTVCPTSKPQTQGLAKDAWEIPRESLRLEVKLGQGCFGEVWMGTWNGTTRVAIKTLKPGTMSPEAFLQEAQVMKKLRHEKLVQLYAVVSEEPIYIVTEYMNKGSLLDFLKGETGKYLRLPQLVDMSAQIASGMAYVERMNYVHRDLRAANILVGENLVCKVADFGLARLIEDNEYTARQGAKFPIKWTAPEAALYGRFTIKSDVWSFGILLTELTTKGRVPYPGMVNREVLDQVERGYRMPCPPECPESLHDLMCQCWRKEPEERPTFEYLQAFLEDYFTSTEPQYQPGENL
Outline: (§2)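 Mixed mesencephalic neuron/glia cultures from E14 Sprague-Dawley rats, used at 7 days. Agent at 10 µM added 1 h before LPS 100 ng/mL; IL-1β and TNF-α in medium measured by ELISA after 5 h, n = 6.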

[4] = molecular target: Proto-oncogene tyrosine-protein kinase Src (Rattus norvegicus) (UniProt Q9WUD9); test: Inhibition of Src in Sprague-Dawley rat primary mixed mesecephalic neuron/glial cells assessed as suppression of LPS-induced TNFalpha expression at 10 uM preincubated for 1 hr followed by LPS challenge measured after 5 hrs by ELISA; outline: as §2
[5] = molecular target: Proto-oncogene tyrosine-protein kinase Src (Rattus norvegicus) (UniProt Q9WUD9); test: Inhibition of Src in Sprague-Dawley rat primary mixed mesecephalic neuron/glial cells assessed as suppression of LPS-induced microglia activation by measuring Iba-1 expression at 10 uM preincubated for 1 hr followed by LPS challenge measured after 24 hrs
[6] = Cmax in ICR mouse brain at 50 mg/kg, ig up to 8 hrs by LC/MS/MS analysis; assay type: ADME, organism-based; set-up: dose 50 mg/kg, route […]; details: in vivo, po, BLD = below limit of detection
Outline: (§3)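 Male ICR mice (22–25 g), fasted 16 h, single intragastric dose of 50 mg/kg. Blood and brain sampled at 5, 15, 30 min and 1, 2, 4, 8 h after decapitation. Plasma spun 4000 rpm 5 min; brain homogenised in saline and spun. Extracts run by LC/MS/MS on C18 columns at 30 °C, isocratic 70% acetonitrile (1% TFA)/30% water, 0.2 mL/min. Mean ± SD, n = 6.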

[7] = Cmax in ICR mouse blood at 50 mg/kg, ig up to 8 hrs by LC/MS/MS analysis; assay type: ADME, organism-based; set-up: dose 50 mg/kg, route […]; details: po; outline: as §3
[8] = AUC (0 to infinity) in ICR mouse blood at 50 mg/kg, ig up to 8 hrs by LC/MS/MS analysis; assay type: ADME, organism-based; set-up: dose 50 mg/kg, route […], time infinity; details: in vivo, po; outline: as §3
[9] = molecular target: Proto-oncogene tyrosine-protein kinase Src (Mus musculus) (UniProt P05480); test: Inhibition of Src signaling pathway in mouse BV2 cells assessed as suppression of LPS-induced NO release at 0.1 to 100 uM preincubated for 1 hr followed by LPS addition measured after 24 hrs relative to control by Griess assay; assay type: cell-based; details: BV-2; outline: as §1
Sequence of Proto-oncogene tyrosine-protein kinase Src (Mus musculus) (P05480 2-535 limits assumed): as the sequence (P05480 2-535 limits assumed) above

[10] = Half life in ICR mouse blood at 50 mg/kg, ig up to 8 hrs by LC/MS/MS analysis; assay type: ADME, organism-based; details: po; outline: as §3
[11] = AUC (0 to infinity) in ICR mouse brain at 50 mg/kg, ig up to 8 hrs by LC/MS/MS analysis; assay type: ADME, organism-based; set-up: dose 50 mg/kg, route […], time infinity; details: in vivo, po, BLD = below limit of detection; outline: as §3
[12] = molecular target: Proto-oncogene tyrosine-protein kinase Src (Rattus norvegicus) (UniProt Q9WUD9); test: Inhibition of SRC in Sprague-Dawley rat primary mixed mesecephalic neuron/glial cells assessed as protection against LPS-induced dopaminergic neuro-toxicity by measuring TH expression at 10 uM preincubated for 1 hr followed by LPS challenge measured after 7 days by Western blot analysis
Outline: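 Mixed mesencephalic neuron/glia cultures from E14 Sprague-Dawley rats, used at 7 days. Agent at 10 µM added 1 h before LPS 100 ng/mL; TH measured by Western blot after 7 days, n = 4.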

[13] = molecular target: Proto-oncogene tyrosine-protein kinase Src (Mus musculus) (UniProt P05480); test: Inhibition of Src signaling pathway in mouse BV2 cells assessed as suppression of LPS-induced NO release at […] preincubated for 1 hr followed by LPS addition measured after 24 hrs relative to control by Griess assay; assay type: cell-based; details: BV-2
[14] = system: Mus musculus; test: Nephrotoxicity in ICR mouse at 1000 mg/kg administered through oral gavage for 14 consecutive days; assay type: toxicity, organism-based; details: in vivo
Outline: (§4)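 Mice dosed by oral gavage at 250, 500 and 1000 mg/kg for 14 consecutive days. General condition monitored throughout; liver and kidney clinical chemistry assessed.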

[15] = molecular target: Voltage-gated inwardly rectifying potassium channel KCNH2 (Homo sapiens, UniProt Q12809); test: Inhibition of human ERG by whole cell voltage clamp assay
Sequence of Voltage-gated inwardly rectifying potassium channel KCNH2 (Q12809 whole entry): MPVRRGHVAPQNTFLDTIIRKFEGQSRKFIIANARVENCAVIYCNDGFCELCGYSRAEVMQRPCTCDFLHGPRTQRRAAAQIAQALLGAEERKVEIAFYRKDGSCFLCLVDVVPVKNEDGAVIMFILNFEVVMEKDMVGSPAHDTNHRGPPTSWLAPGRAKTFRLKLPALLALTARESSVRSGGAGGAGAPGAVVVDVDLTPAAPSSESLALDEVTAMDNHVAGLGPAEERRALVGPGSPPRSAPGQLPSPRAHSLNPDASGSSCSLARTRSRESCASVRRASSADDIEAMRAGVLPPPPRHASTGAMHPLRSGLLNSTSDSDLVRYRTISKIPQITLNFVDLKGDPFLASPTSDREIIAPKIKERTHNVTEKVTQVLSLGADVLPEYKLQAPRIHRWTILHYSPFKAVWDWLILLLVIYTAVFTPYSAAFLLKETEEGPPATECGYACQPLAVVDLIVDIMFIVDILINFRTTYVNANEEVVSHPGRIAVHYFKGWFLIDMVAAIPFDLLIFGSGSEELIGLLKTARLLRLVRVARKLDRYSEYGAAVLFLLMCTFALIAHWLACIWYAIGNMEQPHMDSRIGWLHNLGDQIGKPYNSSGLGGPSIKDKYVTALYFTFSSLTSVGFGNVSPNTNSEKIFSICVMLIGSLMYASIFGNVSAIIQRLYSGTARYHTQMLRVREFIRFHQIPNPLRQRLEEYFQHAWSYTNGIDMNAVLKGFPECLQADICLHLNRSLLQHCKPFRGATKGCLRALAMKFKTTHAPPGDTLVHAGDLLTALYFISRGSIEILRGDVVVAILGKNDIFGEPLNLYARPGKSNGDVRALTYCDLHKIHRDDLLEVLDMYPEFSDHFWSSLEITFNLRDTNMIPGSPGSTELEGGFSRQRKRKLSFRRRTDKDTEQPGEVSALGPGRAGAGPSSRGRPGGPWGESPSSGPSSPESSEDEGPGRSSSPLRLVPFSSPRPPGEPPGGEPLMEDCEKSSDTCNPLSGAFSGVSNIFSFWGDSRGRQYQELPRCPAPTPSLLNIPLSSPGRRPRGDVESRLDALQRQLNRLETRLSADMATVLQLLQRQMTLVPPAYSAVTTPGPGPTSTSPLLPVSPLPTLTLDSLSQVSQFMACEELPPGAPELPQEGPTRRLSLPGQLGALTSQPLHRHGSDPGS
Outline: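 Whole-cell voltage clamp. Internal solution: KCl 130 mM, MgCl2 1 mM, EGTA 5 mM, ATP-Mg 5 mM, HEPES 10 mM, pH 7.2. Bath: NaCl 137, CaCl2 1.8, KCl 4, MgCl2 1, glucose 5, HEPES 10 mM, pH 7.4. From a holding potential of −70 mV, 2-s steps to 50 mV in 10 mV increments every 15 s; tail current recorded on a 2-s step from +50 to −40 mV.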

[16] = Toxicity in ICR mouse assessed as mortality administered through oral gavage; assay type: organism-based; details: in vivo
[17] = system: Mus musculus; test: Hepatotoxicity in ICR mouse at 1000 mg/kg administered through oral gavage for 14 consecutive days; assay type: toxicity, organism-based; details: in vivo; outline: as §4

SMILES | pIC50 [1] | other results
CC(C)CC(=O)c1c(O)cc(O)cc1OC[C@H](O)CNC(C)(C)C | 4.43 | –
COc1cc(OC)c(CN[C@@H](CCC(=O)O)C(=O)O)c(OC)c1 | 5.08 | Drug uptake [2]: Active; inhibition [3]: Active; inhibition [4]: Active; inhibition [5]: Active; Cmax [6]: Bld; Cmax [7]: 1640 ng/mL; AUC [8]: 3195.1 µg·L·h; inhibition [9]: Active; half-life [10]: 1.1 h; AUC [11]: Bld; inhibition [12]: Active
COc1cc(OC)c(CN[C@@H](Cc2ccccc2)C(=O)O)c(OC)c1 | – | inhibition [13]: < 50%
COc1cc(OC)c(CN[C@@H](CC(=O)O)C(=O)O)c(OC)c1 | 4.84 | inhibition [9]: Active
COc1ccc(C(=O)CC(C)C)c(OC[C@@H](O)CNC(C)C)c1 | 4.59 | –
CCCCC(=O)c1c(O)cc(O)cc1O | 4.95 | –
COc1ccc(C(=O)CC(C)C)c(O)c1 | 3.95 | –
COc1cc(OC)c(C(=O)CC(C)C)c(OCC(O)CNC(C)C)c1 (stereo not given) | 4.07 | –
COc1cc(OC)c(C(=O)CN2CCOCC2)c(OC)c1 | 4.49 | –
COc1cc(OC)c(C(=O)CC(C)C)c(OC[C@H](O)CNC(C)C)c1 | 4.38 | –
CC(C)CC(=O)c1ccc(O)cc1 | 4.04 | –
CC(C)CC(=O)c1c(O)cc(O)cc1OCC(O)CNC(C)C (stereo not given) | 4.13 | –
COc1ccc(C(=O)CC(C)C)c(OC[C@H](O)CNC(C)C)c1 | 4.39 | –
O=C(CCCN1CCN(c2cccc(Cl)c2)CC1)c1c(O)cc(O)cc1O | – | inhibition [13]: < 50%
COc1cc(/C=C/C(=O)CC(=O)/C=C/c2ccc(O)c(OC)c2)ccc1O [CURCUMIN] | 5.66 | –
COc1cc(OC)c(C(=O)CC(C)C)c(OC)c1 | 4.95 | –
CCN1CCN(CC(=O)c2c(OC)cc(OC)cc2OC)CC1 | 4.64 | –
CN(CCCC(=O)c1c(O)cc(O)cc1O)C1CCCCC1 | 4.26 | –
CC(C)CC(=O)c1c(O)cc(O)cc1OC[C@@H](O)CNC(C)(C)C | 4.62 | –
CC(C)CC(=O)c1c(O)cc(O)cc1O | 4.29 to 4.30 | –
COc1ccc(C(=O)CC(C)C)c(OC[C@H](O)CNC(C)(C)C)c1 | 4.55 | –
CC(C)CC(=O)c1c(O)cc(O)cc1OC[C@H](O)CNC(C)C | – | inhibition [13]: < 50%

SMILES | pIC50 [1] | other results
COc1ccc(C(=O)CC(C)C)c(OC[C@@H](O)CNC(C)(C)C)c1 | 4.27 | –
COc1cc(OC)c(CNCC(=O)O)c(OC)c1 | – | inhibition [13]: < 50%
CC(C)CC(=O)c1c(O)cc(O)cc1OC[C@@H](O)CNC(C)C | – | inhibition [13]: < 50%
CC(C)CC(=O)c1c(O)cc(O)cc1OCC(O)CNC(C)(C)C (stereo not given) | 4.66 | –
COc1cc(OC)c(C(=O)CN2CCN(C)CC2)c(OC)c1 | 4.02 | –
CCCCNC(=O)c1c(O)cc(O)cc1O | 4.43 | –
COc1cc(OC)c(C(=O)CC(C)C)c(OC[C@@H](O)CNC(C)C)c1 | 3.86 | –
CC(C)CC(=O)c1c(O)cc(O)cc1OCc1c(-c2ccccc2)no[n+]1[O-] | 5.07 | Drug uptake [2]: Active; inhibition [3]: Active; inhibition [4]: Active; inhibition [5]: Active; inhibition [12]: Active
COc1ccc(C(=O)CC(C)C)c(OCC(O)CNC(C)(C)C)c1 (stereo not given) | 3.86 | –
CC(C)NC(=O)c1c(O)cc(O)cc1O | 4.03 | –
COc1cc(OC)c(C(=O)CN2CCCCC2)c(OC)c1 | 4.60 | –
COc1cc(O)c(C(=O)CC(C)C)c(OC)c1 | 4.29 | –
O=C(CCCN1CCCCC1)c1c(O)cc(O)cc1O | 3.74 | –
COc1cc(OC)c(C(=O)CC(C)C)c(OCC(O)CNC(C)(C)C)c1 (stereo not given) | 4.12 | –
COc1cc(OC)c(CNC(C)C)c(OC)c1 | – | inhibition [13]: < 50%
COc1cc(OC)c(CN[C@@H](C)C(=O)O)c(OC)c1 | 4.41 | –
COc1cc(OC)c(C(=O)CC(C)C)c(OC[C@H](O)CNC(C)(C)C)c1 | – | inhibition [13]: < 50%
COc1cc(OC)c(CN[C@@H](Cc2cnc[nH]2)C(=O)O)c(OC)c1 | – | inhibition [13]: < 50%
COc1cc(OC)c(C(=O)CC(C)C)c(OC[C@@H](O)CNC(C)(C)C)c1 | 4.95 | –
COc1ccc(C(=O)CC(C)C)c(OCC(O)CNC(C)C)c1 (stereo not given) | – | inhibition [13]: < 50%
CC(=O)c1c(O)cc(O)cc1O [2,4,6-TRIHYDROXYACETOPHENONE] | 3.71 | –
COc1cc(O)cc(O)c1C(=O)CC(C)C | 5.24 | Activity [14]: Toxic; Drug uptake [2]: Active; inhibition [3]: Active; inhibition [4]: Active; inhibition [5]: Active; inhibition (INH) [15]: Active; LD50 [16]: 2000 mg/kg; Activity [17]: Toxic; inhibition [12]: Active
